The text below walks through data of ChEMBL document CHEMBL5357082, “Identification and Optimization of Small Molecule Pyrazolopyrimidine TLR7 Agonists for Applications in Immuno-oncology” (ACS Med Chem Lett, 2024).

One data set concerns CT26. The data set can be described thus: Antitumor activity against syngeneic mouse CT26 cells implanted in ip dosed Balb/cAnNHsd mouse assessed as tumor growth delay administered once a week for 4 weeks in presence of aPD1 antibody and measured twice weekly by digital caliper analysis. The conditions noted are these: dose 0.5-2.5 mg/kg. The format is functional, organism-based. In outline: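 Syngeneic CT-26 tumors in mice. The TLR7 agonist was given at 0.5 or 2.5 mg/kg weekly for 4 doses (QWx4). It was combined with anti-PD1 antibody at 10 mg/kg IP, every 4 days for 7 doses (Q4Dx7). Tumor growth was followed, including 27 days after compound dosing stopped.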

For another data set, the target named is Cytochrome P450 2C9 (Homo sapiens, UniProt P11712). The data set is described as follows: Inhibition of CYP2C9 (unknown origin). It counts as ADME.
Sequence of Cytochrome P450 2C9 (P11712 whole entry): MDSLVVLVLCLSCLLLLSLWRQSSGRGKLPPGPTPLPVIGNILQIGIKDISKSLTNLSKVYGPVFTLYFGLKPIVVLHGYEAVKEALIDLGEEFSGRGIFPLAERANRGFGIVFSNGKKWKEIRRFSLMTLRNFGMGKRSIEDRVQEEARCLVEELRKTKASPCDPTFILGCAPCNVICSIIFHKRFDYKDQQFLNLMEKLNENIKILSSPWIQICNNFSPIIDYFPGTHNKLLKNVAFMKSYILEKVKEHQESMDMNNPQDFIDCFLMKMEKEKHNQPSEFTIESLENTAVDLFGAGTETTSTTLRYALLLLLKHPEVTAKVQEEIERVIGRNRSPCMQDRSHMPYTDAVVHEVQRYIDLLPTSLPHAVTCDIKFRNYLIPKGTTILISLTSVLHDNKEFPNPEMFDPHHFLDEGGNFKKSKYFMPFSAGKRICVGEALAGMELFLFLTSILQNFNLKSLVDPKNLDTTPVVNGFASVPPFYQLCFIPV
Data set [1] addresses T1, Cytochrome P450 3A4 (Homo sapiens, UniProt P08684). The data set can be described thus: Inhibition of CYP3A4 (unknown origin) using BFC as substrate preincubated with compound followed by substrate addition at 5 mins. It counts as ADME.
Another data set addresses T2, Toll-like receptor 7 (Homo sapiens, UniProt Q9NYK1).
T2 sequence (Q9NYK1 whole entry): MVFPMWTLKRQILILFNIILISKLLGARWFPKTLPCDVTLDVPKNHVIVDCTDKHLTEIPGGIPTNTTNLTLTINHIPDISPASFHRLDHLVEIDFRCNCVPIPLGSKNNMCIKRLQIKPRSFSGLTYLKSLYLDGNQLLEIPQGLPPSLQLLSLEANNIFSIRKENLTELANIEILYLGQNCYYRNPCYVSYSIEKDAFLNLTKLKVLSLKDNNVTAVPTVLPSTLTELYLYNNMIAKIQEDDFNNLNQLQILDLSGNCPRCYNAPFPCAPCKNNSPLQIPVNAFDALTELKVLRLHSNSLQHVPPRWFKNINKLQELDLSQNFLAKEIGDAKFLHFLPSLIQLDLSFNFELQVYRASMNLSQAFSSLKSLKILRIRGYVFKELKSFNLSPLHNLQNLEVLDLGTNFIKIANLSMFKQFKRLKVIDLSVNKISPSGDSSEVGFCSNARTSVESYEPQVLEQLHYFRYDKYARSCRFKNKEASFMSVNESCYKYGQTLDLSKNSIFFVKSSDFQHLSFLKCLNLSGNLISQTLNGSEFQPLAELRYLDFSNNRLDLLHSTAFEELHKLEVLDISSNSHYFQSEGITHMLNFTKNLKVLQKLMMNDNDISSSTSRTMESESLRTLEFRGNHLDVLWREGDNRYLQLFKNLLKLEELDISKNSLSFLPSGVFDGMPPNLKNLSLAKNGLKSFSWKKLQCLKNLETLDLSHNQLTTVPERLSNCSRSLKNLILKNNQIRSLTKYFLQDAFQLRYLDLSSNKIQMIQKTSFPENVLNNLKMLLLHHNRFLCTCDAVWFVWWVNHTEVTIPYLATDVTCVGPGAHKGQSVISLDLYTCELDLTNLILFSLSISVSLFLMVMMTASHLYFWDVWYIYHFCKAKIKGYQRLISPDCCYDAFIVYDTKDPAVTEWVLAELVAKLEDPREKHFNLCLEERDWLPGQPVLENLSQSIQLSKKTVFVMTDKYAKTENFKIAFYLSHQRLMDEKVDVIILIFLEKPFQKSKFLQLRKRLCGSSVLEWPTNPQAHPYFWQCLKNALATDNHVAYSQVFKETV
The data set is described as follows: Agonist activity at human TLR7 in HEK-Blue hTLR7 cells harboring SEAP reporter transgene incubated for 18 hrs by quanti-blue reagent based assay. The format is cell-based.

Data set [2] deals with Voltage-gated inwardly rectifying potassium channel KCNH2 (Homo sapiens, UniProt Q12809). The data set can be described thus: Inhibition of hERG. It counts as toxicity.
Sequence of Voltage-gated inwardly rectifying potassium channel KCNH2 (Q12809 whole entry): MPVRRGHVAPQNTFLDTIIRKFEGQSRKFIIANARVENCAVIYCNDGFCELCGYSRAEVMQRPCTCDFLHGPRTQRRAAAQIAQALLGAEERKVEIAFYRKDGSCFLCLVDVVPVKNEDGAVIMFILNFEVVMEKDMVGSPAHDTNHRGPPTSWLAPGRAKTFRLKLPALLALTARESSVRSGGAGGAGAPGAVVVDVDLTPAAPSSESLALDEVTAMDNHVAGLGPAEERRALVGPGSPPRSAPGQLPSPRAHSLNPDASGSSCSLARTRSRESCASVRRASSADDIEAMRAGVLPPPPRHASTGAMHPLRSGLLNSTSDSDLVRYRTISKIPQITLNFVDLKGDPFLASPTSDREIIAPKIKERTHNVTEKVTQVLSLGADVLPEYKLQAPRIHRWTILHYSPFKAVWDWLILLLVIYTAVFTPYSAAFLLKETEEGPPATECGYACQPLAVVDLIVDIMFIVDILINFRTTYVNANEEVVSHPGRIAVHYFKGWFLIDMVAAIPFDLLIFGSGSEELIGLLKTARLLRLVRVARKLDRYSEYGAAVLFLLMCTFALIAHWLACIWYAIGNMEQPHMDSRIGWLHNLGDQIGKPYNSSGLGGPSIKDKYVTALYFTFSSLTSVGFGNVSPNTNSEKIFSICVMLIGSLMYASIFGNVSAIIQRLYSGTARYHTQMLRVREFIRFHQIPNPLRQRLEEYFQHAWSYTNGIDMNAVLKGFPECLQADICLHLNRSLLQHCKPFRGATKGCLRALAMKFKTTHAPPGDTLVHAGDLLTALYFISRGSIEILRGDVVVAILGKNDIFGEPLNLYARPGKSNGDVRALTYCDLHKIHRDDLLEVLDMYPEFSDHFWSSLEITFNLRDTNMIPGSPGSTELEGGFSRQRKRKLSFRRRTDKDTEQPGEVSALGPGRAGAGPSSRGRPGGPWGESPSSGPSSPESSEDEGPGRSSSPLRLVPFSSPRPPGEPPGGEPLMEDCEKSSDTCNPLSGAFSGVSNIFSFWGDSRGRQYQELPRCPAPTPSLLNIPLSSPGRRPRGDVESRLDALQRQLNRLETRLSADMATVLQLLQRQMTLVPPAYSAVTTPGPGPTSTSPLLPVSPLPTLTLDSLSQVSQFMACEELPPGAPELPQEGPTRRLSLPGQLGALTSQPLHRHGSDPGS
Data set [3] can be described thus: Cytotoxicity against PHA-activated T-cells (unknown origin) assessed as inhibition of IL-2 induced cell proliferation measured after 72 hrs by MTS assay. The format is toxicity, cell-based. (Tetrazolium dyes change colour on reduction, which living cells bring about.)
A further data set concerns the target T3, Toll-like receptor 8 (Homo sapiens, UniProt Q9NR97).
T3 sequence (Q9NR97 whole entry): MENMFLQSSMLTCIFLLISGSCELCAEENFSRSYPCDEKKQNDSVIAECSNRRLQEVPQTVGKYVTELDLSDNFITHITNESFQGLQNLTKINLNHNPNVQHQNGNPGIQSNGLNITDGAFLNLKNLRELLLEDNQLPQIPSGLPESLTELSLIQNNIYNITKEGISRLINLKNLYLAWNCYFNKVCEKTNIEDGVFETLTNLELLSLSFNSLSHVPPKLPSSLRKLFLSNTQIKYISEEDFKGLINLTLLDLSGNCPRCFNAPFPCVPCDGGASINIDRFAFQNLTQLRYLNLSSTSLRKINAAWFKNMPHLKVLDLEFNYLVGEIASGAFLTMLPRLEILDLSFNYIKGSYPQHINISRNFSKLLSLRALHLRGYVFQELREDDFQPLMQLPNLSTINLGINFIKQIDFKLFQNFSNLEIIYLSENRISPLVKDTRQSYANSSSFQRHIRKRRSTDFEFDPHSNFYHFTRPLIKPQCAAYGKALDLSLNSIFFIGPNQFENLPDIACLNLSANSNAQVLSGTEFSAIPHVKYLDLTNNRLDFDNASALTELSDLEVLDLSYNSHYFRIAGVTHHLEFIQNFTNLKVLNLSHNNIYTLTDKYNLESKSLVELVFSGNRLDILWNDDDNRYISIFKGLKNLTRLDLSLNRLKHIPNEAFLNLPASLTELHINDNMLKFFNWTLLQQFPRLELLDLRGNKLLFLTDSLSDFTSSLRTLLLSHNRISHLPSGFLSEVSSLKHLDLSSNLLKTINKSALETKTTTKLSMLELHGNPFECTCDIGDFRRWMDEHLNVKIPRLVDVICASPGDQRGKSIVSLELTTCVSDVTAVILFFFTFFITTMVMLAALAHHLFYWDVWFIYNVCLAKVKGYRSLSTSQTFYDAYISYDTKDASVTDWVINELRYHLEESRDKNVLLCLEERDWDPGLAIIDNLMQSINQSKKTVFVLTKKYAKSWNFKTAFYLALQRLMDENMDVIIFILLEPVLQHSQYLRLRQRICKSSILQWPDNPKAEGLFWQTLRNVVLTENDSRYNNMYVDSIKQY
The data set is described as follows: Agonist activity at human TLR8.

Data set [4] concerns the target T1, Cytochrome P450 3A4. The data set can be described thus: Inhibition of CYP3A4 (unknown origin) using BFC as substrate. It counts as ADME.

The source made the active and inactive calls. No cut-off for these calls is given here.

T1 sequence (P08684 whole entry): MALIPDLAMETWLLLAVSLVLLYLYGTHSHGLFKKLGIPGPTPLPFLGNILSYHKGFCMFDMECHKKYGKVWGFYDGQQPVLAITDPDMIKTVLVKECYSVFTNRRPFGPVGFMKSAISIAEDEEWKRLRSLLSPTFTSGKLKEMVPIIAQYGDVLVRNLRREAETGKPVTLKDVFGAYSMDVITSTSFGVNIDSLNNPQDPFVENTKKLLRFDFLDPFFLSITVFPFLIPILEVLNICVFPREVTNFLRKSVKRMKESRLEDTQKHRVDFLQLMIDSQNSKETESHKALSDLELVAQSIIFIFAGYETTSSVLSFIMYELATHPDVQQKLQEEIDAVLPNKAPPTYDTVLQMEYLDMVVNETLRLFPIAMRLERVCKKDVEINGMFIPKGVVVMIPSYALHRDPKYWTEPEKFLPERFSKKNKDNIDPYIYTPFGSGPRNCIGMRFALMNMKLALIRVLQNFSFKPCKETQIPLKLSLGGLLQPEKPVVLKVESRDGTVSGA

The IC50 is the concentration needed to halve the response being measured. As usually defined, the EC50 is the midpoint of the concentration-response curve. On to `CCC[C@@H](CCO)Nc1nc(N)nc2cnn(Cc3ncc(C4CCN(C5CCOCC5)CC4)cc3OC)c12`, for which the result with CT26 was Active. Moreover, the IC50 is above 20 µM against Cytochrome P450 2C9, above 20 µM at Cytochrome P450 3A4 [1], above 50 µM in data set [2] and above 20 µM against Cytochrome P450 3A4 [4]. Besides, the half-maximal effective concentration (EC50) is 0.013 µM at Toll-like receptor 7 and above 5 µM on Toll-like receptor 8. In data set [3], the IC50 at 72 h was above 25 µM.
